# Columns and labels:
# [1] = molecular target: T1, Histone-lysine N-methyltransferase EHMT2 (Homo sapiens, UniProt Q96KQ7); experiment: Inhibition of G9a in human MDA-MB-231 cells assessed as reduction of H3K9me2 after 48 hrs by In-Cell Western assay; type: cell-based
# T1 sequence (Q96KQ7 whole entry): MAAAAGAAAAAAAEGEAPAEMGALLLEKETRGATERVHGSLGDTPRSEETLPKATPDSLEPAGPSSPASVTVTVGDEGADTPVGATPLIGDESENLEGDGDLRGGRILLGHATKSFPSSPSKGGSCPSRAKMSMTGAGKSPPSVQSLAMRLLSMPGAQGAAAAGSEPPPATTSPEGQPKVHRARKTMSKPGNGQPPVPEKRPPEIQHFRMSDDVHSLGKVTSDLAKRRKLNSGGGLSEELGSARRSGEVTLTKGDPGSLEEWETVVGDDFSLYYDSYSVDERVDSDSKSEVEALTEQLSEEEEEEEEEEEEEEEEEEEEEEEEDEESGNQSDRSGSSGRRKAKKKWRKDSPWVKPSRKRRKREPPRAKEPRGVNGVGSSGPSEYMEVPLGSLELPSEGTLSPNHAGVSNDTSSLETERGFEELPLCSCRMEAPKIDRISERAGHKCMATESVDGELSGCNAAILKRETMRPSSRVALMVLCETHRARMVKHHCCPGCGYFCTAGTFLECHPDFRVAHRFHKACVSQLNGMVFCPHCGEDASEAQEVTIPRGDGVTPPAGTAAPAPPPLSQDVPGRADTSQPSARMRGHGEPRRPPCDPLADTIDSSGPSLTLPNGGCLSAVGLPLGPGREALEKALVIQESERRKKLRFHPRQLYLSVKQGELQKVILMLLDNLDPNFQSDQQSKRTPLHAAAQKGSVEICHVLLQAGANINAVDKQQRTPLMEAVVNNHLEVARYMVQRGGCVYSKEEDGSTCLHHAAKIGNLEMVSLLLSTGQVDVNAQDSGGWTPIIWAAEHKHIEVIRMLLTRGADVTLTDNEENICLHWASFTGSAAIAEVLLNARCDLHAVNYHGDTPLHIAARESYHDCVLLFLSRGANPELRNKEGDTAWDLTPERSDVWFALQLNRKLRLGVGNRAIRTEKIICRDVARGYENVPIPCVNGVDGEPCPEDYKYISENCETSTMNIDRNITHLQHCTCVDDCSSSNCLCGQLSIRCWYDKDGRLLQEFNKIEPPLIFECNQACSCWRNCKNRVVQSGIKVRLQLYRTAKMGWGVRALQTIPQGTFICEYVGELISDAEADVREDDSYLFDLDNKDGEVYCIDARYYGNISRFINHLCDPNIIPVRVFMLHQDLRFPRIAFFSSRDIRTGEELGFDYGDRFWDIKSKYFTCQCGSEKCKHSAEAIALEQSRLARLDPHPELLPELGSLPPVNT
# Procedure, shortened: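 In-Cell Western: MDA-MB-231 cells grown in RPMI/10% FBS were seeded at 5–10 thousand per well and treated 48 h across a concentration series. Cells were fixed in 2% formaldehyde, blocked in 1% BSA, and stained with H3K9me2 antibody (1/800, 2 h), then IR800 secondary plus DRAQ5. Three wells were stained and one kept as background. The 800 nm signal was normalized to background and DRAQ5 and expressed as % control. IC50 from a sigmoidal variable-slope fit, averaging at least duplicate runs.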
# [2] = Ratio of EC50 for human MDA-MB-231 cells to IC50 for G9a in human MDA-MB-231 cells
# Procedure, shortened: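 ICW used DRAQ5-normalized H3K9me2 immunofluorescence. MTT was read at 570 nm corrected at 650 nm. Each value was a sigmoidal variable-slope fit averaged over at least duplicate runs.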
# MDA-MB-231 = experiment: Cytotoxicity against human MDA-MB-231 cells assessed as cell viability after 48 hrs by MTT assay; type: functional, cell-based; conditions: MDA-MB-231, 48 h
# [3] = molecular target: T1, Histone-lysine N-methyltransferase EHMT2; experiment: Inhibition of G9a assessed as hydrolysis of S-adenosyl-L-homocysteine after 2 mins by SAHH-coupled fluorescence assay
# PC-3 = experiment: Cytotoxicity against human PC3 cells assessed as cell viability after 48 hrs by MTT assay; type: functional, cell-based; conditions: PC-3, 48 h
# Procedure, shortened: (§1)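 MTT viability read after 48 h inhibitor exposure. Culture media were alphaMEM + 10% FBS for 22RV1, DMEM + 10% FBS for IMR90 and MCF7, and RPMI + 10% FBS for PC3. Medium was replaced with phenol-red-free DMEM 10% FBS containing 1 mg/ml MTT for 1–2 h. Formazan was dissolved in acidified isopropanol/1% Triton and read at 570 nm minus 650 nm. EC50 came from a sigmoidal variable-slope fit, averaging at least duplicate runs.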
# [4] = Cytotoxicity against human […] assessed as cell viability after 48 hrs by MTT assay; type: functional, cell-based; procedure, shortened: as §1
# CWR22R = experiment: Cytotoxicity against human 22Rv1 cells assessed as cell viability after 48 hrs by MTT assay; type: functional, cell-based; conditions: 22Rv1, 48 h; procedure, shortened: as §1
# IMR-90 = experiment: Cytotoxicity against human IMR90 cells assessed as cell viability after 48 hrs by MTT assay; type: cell-based; conditions: IMR-90, 48 h; procedure, shortened: as §1
# [5] = molecular target: T1, Histone-lysine N-methyltransferase EHMT2; experiment: Inhibition of G9a in human PC3 cells assessed as reduction of H3K9me2 after 48 hrs by In-Cell Western assay; type: cell-based, PC-3
# [6] = molecular target: T1, Histone-lysine N-methyltransferase EHMT2; experiment: Inhibition of G9a in human HCT116 cells assessed as reduction of H3K9me2 after 48 hrs by In-Cell Western assay; type: cell-based, HCT-116
# [7] = molecular target: T1, Histone-lysine N-methyltransferase EHMT2; experiment: Inhibition of G9a in human MCF7 cells assessed as reduction of H3K9me2 after 48 hrs by In-Cell Western assay; type: cell-based
# [8] = molecular target: T1, Histone-lysine N-methyltransferase EHMT2; experiment: Inhibition of G9a in human 22Rv1 cells assessed as reduction of H3K9me2 after 48 hrs by In-Cell Western assay; type: cell-based, CWR22R
# [9] = molecular target: T1, Histone-lysine N-methyltransferase EHMT2; experiment: Inhibition of G9a in p53-deficient human HCT116 cells assessed as reduction of H3K9me2 after 48 hrs by In-Cell Western assay; type: cell-based, HCT-116
# [10] = molecular target: T1, Histone-lysine N-methyltransferase EHMT2; experiment: Inhibition of G9a in human IMR90 cells assessed as reduction of H3K9me2 after 48 hrs by In-Cell Western assay; type: cell-based, IMR-90
Structure (SMILES),IC50 [1],Ratio [2],EC50 (MDA-MB-231),IC50 [3],also measured
COc1cc2c(NC3CCN(C(C)C)CC3)nc(N3CCCN(C4CCCCC4)CC3)nc2cc1OCCCN1CCCC1,100 nM,7,0.73 µM,22 nM,–
COc1cc2c(NC3CCN(C(C)C)CC3)nc(C3CCCCC3)nc2cc1OCCCN1CCCC1,–,–,–,–,EC50 (PC-3): 14 µM; EC50 [4]: 7.6 µM; EC50 (CWR22R): 4.5 µM; EC50 (IMR-90): 2300 nM
COc1cc2c(NC3CCN(C(C)C)CC3)nc(N3CCCN(Cc4ccccc4)CC3)nc2cc1OCCCN1CCCC1,58 nM,10,0.6 µM,9 nM,–
CCN1CCCN(c2nc(NC3CCN(C(C)C)CC3)c3cc(OC)c(OCCCN4CCCC4)cc3n2)CC1,470 nM,4,1.7 µM,–,–
COc1cc2c(NC3CCN(C(C)C)CC3)nc(N3CCCCCC3)nc2cc1OCCCN1CCCC1,100 nM,57,5.7 µM,20 nM,–
COc1cc2c(NC3CCN(C(C)C)CC3)nc(N3CCCCCC3)nc2cc1OCCCN1CCCCC1,240 nM,–,6.6 µM,31 nM,–
COc1cc2c(NC3CCN(C(C)C)CC3)nc(C3CCCCC3)nc2cc1OCCCN1CCCCC1,260 nM,–,7.6 µM,110 nM,–
COc1cc2c(NC3CCN(C(C)C)CC3)nc(N3CCCN(c4ccccc4)CC3)nc2cc1OCCCN1CCCC1,220 nM,10,2.1 µM,10 nM,–
COc1cc2c(NC3CCN(C)CC3)nc(N3CCCN(C)CC3)nc2cc1OCCCN1CCCCC1,–,–,12 µM,–,–
COc1cc2c(NC3CCN(CC4CCCCC4)CC3)nc(N3CCCN(C(C)C)CC3)nc2cc1OCCCN1CCCCC1,25 nM,–,2.8 µM,4 nM,IC50 [5]: 26 nM; IC50 [6]: 51 nM; IC50 [7]: 18 nM; IC50 [8]: 24 nM; IC50 [9]: 72 nM; IC50 [10]: 46 nM
COc1cc2c(NC3CCN(C)CC3)nc(N3CCCN(C)CC3)nc2cc1OCCCN1CCCC1,–,–,15 µM,–,–
COc1cc2c(NC3CCN(C)CC3)nc(N3CCCN(C)CC3)nc2cc1OCCCN(C)C,–,–,34 µM,–,–
COc1cc2c(NC3CCN(C)CC3)nc(N3CCCN(C)CC3)nc2cc1OCCOCCN(C)C,11000 nM,–,> 40 µM,–,–
COc1cc2c(NC3CCN(C(C)C)CC3)nc(N3CCCN(C(C)C)CC3)nc2cc1OCCCN1CCCCC1,54 nM,–,4.1 µM,8 nM,–
COc1cc2c(NC3CCN(C(C)C)CC3)nc(N3CCCN(C(C)C)CC3)nc2cc1OCCCN1CCCC1,340 nM,13,4.5 µM,2 nM,–
COc1cc2c(NC3CCN(C(C)C)CC3)nc(N3CCCN(C)CC3)nc2cc1OCCCN1CCCC1,520 nM,3,1.4 µM,10 nM,–
COc1cc2c(NC3CCN(C(C)C)CC3)nc(N3CCCCC3)nc2cc1OCCCN1CCCC1,150 nM,47,7 µM,16 nM,–
COc1cc2c(NC3CCN(C4CCCCC4)CC3)nc(N3CCCN(C)CC3)nc2cc1OCCCN1CCCCC1,56 nM,–,2.9 µM,11 nM,–
COc1cc2c(NC3CCN(C(C)C)CC3)nc(N3CCCN(CC4CCCCC4)CC3)nc2cc1OCCCN1CCCC1,93 nM,8,0.76 µM,–,–
COc1cc2c(NC3CCN(C(C)C)CC3)nc(C3CCCCC3)nc2cc1OCCOCCN(C)C,180 nM,–,13 µM,21 nM,–
